Measured values of several laboratories.
Compare with care: the assays were run in different laboratories. Values after ≈ are worked out from the molar mass of the structure shown.

SMILES	tested on	test	test system	setting	measurement	result
COc1ccc(NC(=O)Nc2cccc(-c3cn(Cc4cccc(Cl)c4)nn3)c2)cc1	Huh-7	cell growth or viability, CCK-8		50 µM, 72 h	viability	10.8%
Cc1ccc(Nc2cnnc3cc(-c4ccc(N5CCN(C)CC5)cc4)ccc23)cn1	Trypanosoma cruzi	parasite growth	C2C12	intracellular, amastigote	EC50	1300 nM
COc1ccc(NC(=O)Nc2ccc(-c3cn(Cc4cccc(Cl)c4)nn3)cc2)cc1	Huh-7	cell growth or viability, CCK-8		50 µM, 72 h	viability	82.5%
O=C(Cn1ccnc1[N+](=O)[O-])NCc1ccccc1	Trypanosoma cruzi	parasite growth		24 h, trypomastigote	IC50	1.04 µg/mL (≈ 4 µM)
O=C(NCc1cn(Cc2ccc(Cl)cc2)nn1)Nc1ccccc1Br	Huh-7	cell growth or viability, CCK-8		50 µM, 72 h	viability	65.6%
COc1ccc(NC(=O)Nc2ccc(-c3cn(Cc4ccc(Br)cc4)nn3)cc2)cc1	Huh-7	cell growth or viability, CCK-8		50 µM, 72 h	viability	91.2%
O=C(Nc1ccc(Cl)cc1)Nc1cccc(-c2cn(Cc3ccc(Cl)cc3)nn2)c1	Huh-7	cell growth or viability, CCK-8		50 µM, 72 h	viability	15.6%
CN1CCN(c2ccc(-c3ccc4c(Nc5cnccn5)cnnc4c3)cc2)CC1	Trypanosoma cruzi	parasite growth	C2C12	intracellular, amastigote	EC50	> 10000 nM
Cc1ccccc1Cn1cc(-c2cccc(NC(=O)Nc3ccc(F)cc3)c2)nn1	Huh-7	cell growth or viability, CCK-8		50 µM, 72 h	viability	12.5%
O=C(NCc1cn(Cc2ccc(Br)cc2)nn1)Nc1ccc(Cl)cc1	Huh-7	cell growth or viability, CCK-8		50 µM, 48 h	viability	88.2%
COc1ccc(Nc2cnnc3ccc(-c4cnc(N5CCCN(C)CC5)nc4)cc23)cc1Cl	Trypanosoma cruzi	parasite growth	C2C12	intracellular, amastigote	EC50	930 nM
O=C(Nc1cccc(-c2cn(Cc3ccc(Br)cc3)nn2)c1)Nc1ccccc1Br	Huh-7	cell growth or viability, CCK-8		50 µM, 72 h	viability	10.8%
CN1CCN(c2ncc(-c3ccc4c(Nc5ncccn5)cnnc4c3)cn2)CC1	Trypanosoma cruzi	parasite growth	C2C12	intracellular, amastigote	EC50	> 10000 nM
COc1ccc(NC(=O)NCc2cn(Cc3ccc(Br)cc3)nn2)cc1	Huh-7	cell growth or viability, CCK-8		50 µM, 48 h	viability	87.2%
CN1CCN(c2ccc(-c3ccc4c(Nc5ncccn5)cnnc4c3)cc2)CC1	Trypanosoma cruzi	parasite growth	C2C12	intracellular, amastigote	EC50	2600 nM
O=C(Nc1ccc(-c2cn(Cc3ccc(Cl)cc3)nn2)cc1)Nc1ccccc1Br	Huh-7	cell growth or viability, CCK-8		50 µM, 72 h	viability	87.2%
COc1cc(C=O)ccc1OC1=C(Cl)C(=O)c2ccccc2C1=O	Alternaria alternata	microbial growth, broth dilution			MIC	12 µg/mL (≈ 35 µM)
COc1ccc(NC(=O)Nc2cccc(-c3cn(Cc4ccc(Cl)cc4)nn3)c2)cc1	Huh-7	cell growth or viability, CCK-8		50 µM, 48 h	viability	67.1%
COc1ccc(Nc2cnnc3cc(-c4cnc(N5CCCN(C)CC5)nc4)ccc23)cc1Cl	Trypanosoma cruzi	parasite growth	C2C12	intracellular, amastigote	EC50	2000 nM
O=C(Nc1ccc(Cl)cc1)Nc1ccc(-c2cn(Cc3ccc(Br)cc3)nn2)cc1	Huh-7	cell growth or viability, CCK-8		50 µM, 48 h	viability	98.4%
COc1ccc(NC(=O)NCc2cn(Cc3ccc(Cl)cc3)nn2)cc1	Huh-7	cell growth or viability, CCK-8		50 µM, 72 h	viability	99%
O=C(NCc1cn(Cc2ccc(Br)cc2)nn1)Nc1ccccc1Br	Huh-7	cell growth or viability, CCK-8		50 µM, 48 h	viability	61.2%
Cc1ccc(Nc2cnnc3ccc(-c4ccc(N5CCN(C)CC5)cc4)cc23)cn1	Trypanosoma cruzi	parasite growth	C2C12	intracellular, amastigote	EC50	3300 nM
